The results in this text go back to ChEMBL document CHEMBL4402598, “Design and Synthesis of Bitopic 2-Phenylcyclopropylmethylamine (PCPMA) Derivatives as Selective Dopamine D3 Receptor Ligands” (J Med Chem, 2020).

The target in one series is D(1B) dopamine receptor (Homo sapiens, UniProt P21918). Nature of the series: Displacement of [3H]-SCH23390 from recombinant human D5 receptor transiently expressed in HEKT cell membranes measured after 90 mins by microbeta scintillation counting method. On the technique in general: Displacement assays read how much labelled ligand stays bound in the presence of the test substance.

Series [1] addresses T1, 5-hydroxytryptamine receptor 2C (Homo sapiens, UniProt P28335).
T1 sequence (P28335 whole entry): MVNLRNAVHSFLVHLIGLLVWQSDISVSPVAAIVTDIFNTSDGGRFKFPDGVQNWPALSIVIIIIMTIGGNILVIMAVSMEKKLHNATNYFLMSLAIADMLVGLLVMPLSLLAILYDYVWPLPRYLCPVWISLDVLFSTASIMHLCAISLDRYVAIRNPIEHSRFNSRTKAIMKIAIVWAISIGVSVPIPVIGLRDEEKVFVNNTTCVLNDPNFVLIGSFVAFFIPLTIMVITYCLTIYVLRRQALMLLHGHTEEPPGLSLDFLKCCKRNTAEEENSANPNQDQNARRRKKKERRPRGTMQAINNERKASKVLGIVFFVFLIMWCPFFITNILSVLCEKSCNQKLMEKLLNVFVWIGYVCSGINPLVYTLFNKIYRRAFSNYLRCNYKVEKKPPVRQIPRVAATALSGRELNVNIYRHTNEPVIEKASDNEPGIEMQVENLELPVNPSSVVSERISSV
Nature of the series: Displacement of [3H]-Mesulergine from recombinant human 5HT2C receptor expressed in HEKT cell membranes measured after 90 mins by microbeta scintillation counting method.

The target of series [2] is T1, 5-hydroxytryptamine receptor 2C. Nature of the series: Agonist activity at human 5HT2C receptor stably expressed in HEK293 cells co-expressing Gq assessed as induction of calcium mobilization measured at 1 sec interval for 60 secs by Fluo-4 calcium dye based FLIPR assay. Format: functional, cell-based. In a few lines: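 HEK293 cells stably expressing 5-HT2C, plated overnight in DMEM with 1% dialyzed FBS (15,000 cells/well), loaded with Fluo-4 Direct in HBSS/20 mM HEPES pH 7.4/2.5 mM probenecid for 50 min at 37 °C, then 10 min at room temperature. FLIPR read 1/s for 2 min; 10 s baseline subtracted from peak within 60 s; fold of basal. Mean of ≥3 experiments.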
A general note: Calcium assays in cells follow changes in intracellular calcium, usually with a dye or a luminescent sensor.

In the next series the target is D(1A) dopamine receptor (Homo sapiens, UniProt P21728). As to the kind of experiment: Displacement of [3H]-SCH23390 from recombinant human D1 receptor transiently expressed in HEKT cell membranes measured after 90 mins by microbeta scintillation counting method.
The target of series [3] is 5-hydroxytryptamine receptor 2A (Homo sapiens, UniProt P28223). Nature of the series: Agonist activity at 5HT2A receptor (unknown origin) expressed in HEK293 cells co-expressing Gq assessed as induction of calcium mobilization measured at 1 sec interval for 60 secs by Fluo-4 calcium dye based FLIPR assay. The format is cell-based. Particulars: hek293, 1 min; call rule not given here.
Series [4] deals with 5-hydroxytryptamine receptor 2B (Homo sapiens, UniProt P41595). As to the kind of experiment: Agonist activity at 5HT2B receptor (unknown origin) expressed in HEK293 cells co-expressing Gq assessed as induction of calcium mobilization measured at 1 sec interval for 60 secs by Fluo-4 calcium dye based FLIPR assay. Format: cell-based. Particulars: hek293, 1 min.
For the next series, the target named is T2, D(4) dopamine receptor (Homo sapiens, UniProt P21917).
T2 sequence (P21917 whole entry): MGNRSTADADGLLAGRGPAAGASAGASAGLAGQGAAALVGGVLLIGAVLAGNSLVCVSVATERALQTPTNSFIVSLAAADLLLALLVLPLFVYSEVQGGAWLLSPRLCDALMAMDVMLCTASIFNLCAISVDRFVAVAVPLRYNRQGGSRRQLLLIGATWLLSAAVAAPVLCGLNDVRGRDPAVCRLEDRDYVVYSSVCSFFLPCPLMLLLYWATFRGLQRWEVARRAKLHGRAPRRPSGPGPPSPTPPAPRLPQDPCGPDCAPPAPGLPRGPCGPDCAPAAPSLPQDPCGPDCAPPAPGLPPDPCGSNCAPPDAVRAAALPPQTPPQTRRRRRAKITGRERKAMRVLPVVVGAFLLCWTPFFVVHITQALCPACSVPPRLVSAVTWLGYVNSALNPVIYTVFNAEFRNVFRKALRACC
Nature of the series: Displacement of [3H]-N-methylspiperone from recombinant human D4 receptor stably expressed in HEK cell membranes measured after 90 mins by microbeta scintillation counting method.

Another series deals with D(2) dopamine receptor (Homo sapiens, UniProt P14416). As to the kind of experiment: Displacement of [3H]-N-methylspiperone from recombinant human D2 receptor stably expressed in fibroblast cell membranes measured after 90 mins by microbeta scintillation counting method.
Sequence of D(2) dopamine receptor (P14416 whole entry): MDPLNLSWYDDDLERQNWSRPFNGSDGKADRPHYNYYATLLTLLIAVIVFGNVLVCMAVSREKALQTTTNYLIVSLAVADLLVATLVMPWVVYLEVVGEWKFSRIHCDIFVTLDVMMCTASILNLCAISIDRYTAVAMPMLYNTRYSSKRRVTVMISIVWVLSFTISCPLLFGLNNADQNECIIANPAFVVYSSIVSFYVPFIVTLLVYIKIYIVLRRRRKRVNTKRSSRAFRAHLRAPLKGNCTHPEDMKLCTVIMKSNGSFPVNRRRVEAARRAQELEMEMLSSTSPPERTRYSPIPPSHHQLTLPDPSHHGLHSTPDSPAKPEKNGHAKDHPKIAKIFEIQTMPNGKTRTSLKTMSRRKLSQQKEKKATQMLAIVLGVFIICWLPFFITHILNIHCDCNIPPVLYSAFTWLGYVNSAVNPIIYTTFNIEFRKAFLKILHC

Sequence of D(1A) dopamine receptor (P21728 whole entry): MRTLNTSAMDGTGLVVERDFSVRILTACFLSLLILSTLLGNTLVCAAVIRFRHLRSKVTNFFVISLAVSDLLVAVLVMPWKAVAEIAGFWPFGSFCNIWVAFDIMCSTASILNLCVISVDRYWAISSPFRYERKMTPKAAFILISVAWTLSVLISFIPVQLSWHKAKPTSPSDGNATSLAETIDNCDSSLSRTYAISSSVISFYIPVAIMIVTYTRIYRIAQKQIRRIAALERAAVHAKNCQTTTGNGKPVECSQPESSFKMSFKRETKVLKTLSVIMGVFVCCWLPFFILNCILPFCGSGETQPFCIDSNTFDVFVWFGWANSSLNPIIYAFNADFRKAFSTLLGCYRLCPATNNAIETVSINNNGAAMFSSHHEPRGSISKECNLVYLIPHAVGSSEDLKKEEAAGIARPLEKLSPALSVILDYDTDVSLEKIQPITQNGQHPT
Sequence of 5-hydroxytryptamine receptor 2B (P41595 whole entry): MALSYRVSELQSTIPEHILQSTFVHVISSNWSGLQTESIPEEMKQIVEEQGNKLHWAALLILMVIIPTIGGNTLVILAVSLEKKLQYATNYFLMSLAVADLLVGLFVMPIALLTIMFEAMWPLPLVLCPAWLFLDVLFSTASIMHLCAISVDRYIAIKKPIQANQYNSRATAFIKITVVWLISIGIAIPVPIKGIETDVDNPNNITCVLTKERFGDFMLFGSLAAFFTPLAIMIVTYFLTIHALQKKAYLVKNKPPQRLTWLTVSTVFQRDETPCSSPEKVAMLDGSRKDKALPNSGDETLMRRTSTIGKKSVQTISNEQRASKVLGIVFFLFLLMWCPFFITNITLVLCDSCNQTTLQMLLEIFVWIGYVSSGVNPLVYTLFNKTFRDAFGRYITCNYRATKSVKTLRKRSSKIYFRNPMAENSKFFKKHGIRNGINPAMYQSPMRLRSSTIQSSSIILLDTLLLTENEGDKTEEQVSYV
Sequence of 5-hydroxytryptamine receptor 2A (P28223 whole entry): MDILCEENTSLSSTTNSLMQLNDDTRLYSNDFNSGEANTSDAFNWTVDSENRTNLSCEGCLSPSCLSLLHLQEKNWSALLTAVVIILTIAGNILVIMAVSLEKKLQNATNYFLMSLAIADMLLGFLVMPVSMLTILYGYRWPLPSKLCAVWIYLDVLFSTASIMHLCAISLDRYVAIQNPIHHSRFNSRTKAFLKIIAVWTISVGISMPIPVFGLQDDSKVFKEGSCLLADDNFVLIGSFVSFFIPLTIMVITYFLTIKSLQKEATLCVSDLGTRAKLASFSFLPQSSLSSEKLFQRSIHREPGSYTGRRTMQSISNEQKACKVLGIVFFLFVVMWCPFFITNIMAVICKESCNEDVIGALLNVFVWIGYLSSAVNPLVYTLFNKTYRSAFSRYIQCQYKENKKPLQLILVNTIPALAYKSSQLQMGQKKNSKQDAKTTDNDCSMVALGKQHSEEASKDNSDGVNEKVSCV
Sequence of D(1B) dopamine receptor (P21918 whole entry): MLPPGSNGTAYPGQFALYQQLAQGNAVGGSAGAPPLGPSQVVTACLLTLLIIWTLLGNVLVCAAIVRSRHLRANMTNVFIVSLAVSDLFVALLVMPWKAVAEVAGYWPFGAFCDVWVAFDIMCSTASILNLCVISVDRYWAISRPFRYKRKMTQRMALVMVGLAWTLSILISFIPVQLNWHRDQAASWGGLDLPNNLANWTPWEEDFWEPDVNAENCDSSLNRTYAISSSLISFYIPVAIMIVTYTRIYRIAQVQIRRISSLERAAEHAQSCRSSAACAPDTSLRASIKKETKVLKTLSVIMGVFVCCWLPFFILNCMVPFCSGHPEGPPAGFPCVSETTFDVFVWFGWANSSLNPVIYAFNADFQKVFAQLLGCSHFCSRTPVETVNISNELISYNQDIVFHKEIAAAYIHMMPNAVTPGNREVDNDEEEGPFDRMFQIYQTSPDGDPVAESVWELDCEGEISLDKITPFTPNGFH

On to `CCCN(CCCCNC(=O)c1ccc2ccccc2c1)C[C@H]1C[C@@H]1c1cccc(Cl)c1Cl.Cl`, for which the Ki – broadly, the dissociation constant of the complex between target and ligand, obtained from inhibition or displacement – on D(1B) dopamine receptor is > 5000 nM; in series [1], 138 nM; on D(1A) dopamine receptor, 1050 nM; on D(4) dopamine receptor, 776 nM; at D(2) dopamine receptor, 1150 nM. Also, in series [2], the EC50 (usually the concentration at which the effect is half-maximal) came out at 3540 nM. Further, the values for the Activity result in series [3] and in series [4] were “Active” and “Not Active”, respectively.
With `CCCN(CCCCNC(=O)c1cc2ccccc2[nH]1)C[C@H]1C[C@@H]1c1cccc(Cl)c1Cl.Cl`, the Ki was > 5000 nM on D(1B) dopamine receptor; 61.7 nM in series [1]; 1120 nM on D(1A) dopamine receptor; 676 nM at D(4) dopamine receptor; 992 nM on D(2) dopamine receptor. Also, the EC50 in series [2] worked out at 2550 nM. The Activity entry is “Active” in series [3] and “Not Active” in series [4].
`CCCN(CCCCNC(=O)c1ccc(-c2ccccn2)cc1)C[C@H]1C[C@@H]1c1cccc(Cl)c1Cl.Cl`: the inhibition constant (Ki) at D(1B) dopamine receptor is > 5000 nM; in series [1] it was 44.7 nM; on D(1A) dopamine receptor, 2340 nM; at D(4) dopamine receptor, 912 nM. The EC50 in series [2] was 738 nM. The Activity entry was “Active” in series [3] and “Not Active” in series [4].
